Assay results taken from ChEMBL document CHEMBL3046765, “Subnanomolar inhibitor of cytochrome bc1 complex designed by optimizing interaction with conformationally flexible residues” (J Am Chem Soc, 2010).
Activity calls are given as the source filed them. The calls are words filed in the database; no cut-off is given here.

Assays:
[1] = biological target: T1, Succinate dehydrogenase [ubiquinone] iron-sulfur subunit, mitochondrial (Sus scrofa) (UniProt Q007T0); assay: Inhibition of Sus scrofa (pig) heart succinate-cytochrome c reductase (Electron transport protein complex 2/3) using succinate and cytochrome c as substrate by spectrophotometric analysis
T1 sequence (whole entry): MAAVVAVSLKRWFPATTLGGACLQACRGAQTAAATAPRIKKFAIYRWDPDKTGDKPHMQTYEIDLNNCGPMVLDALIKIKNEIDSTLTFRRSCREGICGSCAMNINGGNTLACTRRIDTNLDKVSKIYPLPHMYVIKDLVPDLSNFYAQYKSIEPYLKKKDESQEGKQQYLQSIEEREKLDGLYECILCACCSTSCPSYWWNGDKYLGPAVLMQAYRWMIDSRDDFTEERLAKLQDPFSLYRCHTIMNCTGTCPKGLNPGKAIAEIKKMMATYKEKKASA
How it was run: (§1)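 Progress curves at 0–5 nM inhibitor fitted by nonlinear regression for v0, vs, kobs; kobs versus inhibitor gives k+0, k−0; Ki = k−0/k+0. Cytochrome c 4–48 µM varied at fixed inhibitor for mechanism.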

[2] = biological target: Succinate-ubiquinone oxidoreductase (Sus scrofa) (UniProt A5GZW8+D0VWV4); assay: Inhibition of Sus scrofa (pig) heart succinate-ubiquinone reductase using succinate and DCIP as substrate by spectrophotometric analysis by spectrophotometric analysis; format: protein-complex assay
How it was run: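 Porcine heart SCR preparation; complex II activity as succinate oxidation by 53 µM DCIP in 100 mM PBS pH 7.4, 0.3 mM EDTA, 20 mM succinate, 23°C, started by enzyme addition. DCIP reduction followed continuously at A600 (ε 21 mM−1cm−1) with varying inhibitor concentrations.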

[3] = biological target: Cytochrome b (Sus scrofa, UniProt P24964); assay: Inhibition of Sus scrofa (pig) heart cytochrome bc1 complex using succinate and cytochrome c as substrates by spectrophotometric analysis
[4] = species: Sus scrofa; assay: Competitive inhibition of Sus scrofa (pig) heart cytochrome bc1 complex using ubiquinol as substrate
[5] = biological target: T1, Succinate dehydrogenase [ubiquinone] iron-sulfur subunit, mitochondrial (Sus scrofa); assay: Inhibition of Sus scrofa (pig) heart succinate-cytochrome c reductase (Electron transport protein complex 2/3) using succinate and cytochrome c as substrate at 1 to 5 nM by spectrophotometric analysis; how it was run: as §1
[6] = species: Sus scrofa; assay: Non-competitive inhibition of Sus scrofa (pig) heart cytochrome bc1 complex using cytochrome c as substrate; how it was run: as §1
[7] = biological target: Cytochrome b (Sus scrofa) (UniProt P24964); assay: Inhibition of Sus scrofa (pig) heart cytochrome bc1 complex using succinate as substrate at 7.5 to 25 nM by spectropfhotometric analysis
[8] = biological target: Cytochrome b (Sus scrofa) (UniProt P24964); assay: Ratio of pyraclostrobin Ki to compound Ki for Sus scrofa (pig) heart cytochrome bc1 complex
[9] = biological target: Cytochrome b (Sus scrofa) (UniProt P24964); assay: Ratio of kresoxim-methyl Ki to compound Ki for Sus scrofa (pig) heart cytochrome bc1 complex
[10] = biological target: Cytochrome b (Sus scrofa) (UniProt P24964); assay: Ratio of azoxystobin Ki to compound Ki for Sus scrofa (pig) heart cytochrome bc1 complex

Sequence of Cytochrome b (P24964 whole entry): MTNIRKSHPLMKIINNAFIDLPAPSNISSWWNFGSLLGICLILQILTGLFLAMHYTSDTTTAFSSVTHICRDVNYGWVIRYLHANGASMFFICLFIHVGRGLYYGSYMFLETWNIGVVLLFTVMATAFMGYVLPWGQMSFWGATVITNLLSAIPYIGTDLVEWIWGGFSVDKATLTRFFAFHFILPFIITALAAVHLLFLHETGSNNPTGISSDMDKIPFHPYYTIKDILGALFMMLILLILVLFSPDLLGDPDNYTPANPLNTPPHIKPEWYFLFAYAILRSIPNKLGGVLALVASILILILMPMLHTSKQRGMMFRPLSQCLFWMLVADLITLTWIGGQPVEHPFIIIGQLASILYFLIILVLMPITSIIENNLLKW
Sequence of Cytochrome b (Sus scrofa) (P24964 whole entry): as above

## CO/C=C(/C(=O)OC)c1ccccc1COc1cc(-c2ccccc2O)nn1C
[1]
  inhibition: Active
[2]
  inhibition: inactive
[3]
  Ki: 1.2 nM

## CO/N=C(/C(=O)OC)c1ccccc1COc1ccccc1C [KRESOXIM-METHYL]
[3]
  Ki: 160 nM

## CO/C=C(/C(=O)OC)c1ccccc1COc1cc(-c2ccccc2OCc2ccccc2)nn1C
[3]
  Ki: 12.7 nM

## CO/C=C(/C(=O)OC)c1ccccc1COc1cc(-c2cc(C)ccc2OC)nn1C
[3]
  Ki: 19.9 nM

## CO/C=C(/C(=O)OC)c1ccccc1COc1cc(-c2cc(Cl)ccc2O)nn1C
[4]
  inhibition: Active
[5]
  inhibition: Active
[6]
  inhibition: Active
[2]
  inhibition: inactive
[7]
  inhibition: Active
[8]
  Ratio Ki: 5.8
[9]
  Ratio Ki: 280
[10]
  Ratio Ki: 522
[3]
  Ki: 0.57 nM

## COC(=O)N(OC)c1ccccc1COc1ccn(-c2ccc(Cl)cc2)n1 [PYRACLOSTROBIN]
[3]
  Ki: 3.3 nM

## CO/N=C(/C(=O)OC)c1ccccc1COc1cc(-c2ccccc2O)nn1C
[1]
  inhibition: Active
[2]
  inhibition: inactive
[3]
  Ki: 3.8 nM

## CO/C=C(/C(=O)OC)c1ccccc1COc1cc(-c2ccccc2OC)nn1C
[3]
  Ki: 29.1 nM

## CO/C=C(/C(=O)OC)c1ccccc1COc1cc(-c2cc(C)ccc2O)nn1C
[1]
  inhibition: Active
[2]
  inhibition: inactive
[3]
  Ki: 3.1 nM

## CO/C=C(/C(=O)OC)c1ccccc1COc1cc(-c2ccccc2OC(=O)c2ccc(F)cc2)nn1C
[3]
  Ki: 97.7 nM

## CO/C=C(/C(=O)OC)c1ccccc1Oc1cc(Oc2ccccc2C#N)ncn1 [AZOXYSTROBIN]
[3]
  Ki: 298 nM
